Cneo AK release = Cryptococcus neoformans cell lysis inducers, primary screen, AK release luminescence, single concentration; lysis activity, % at 15 µM; 0.2% of 360,000 active; C. neoformans lysis, adenylate kinase release luminescence, 4 h; normalised: neutral wells 0, clomiphene wells 100;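 active means mean lysis activity across replicates of at least 80%, whatever share of replicates individually reach that level; inactive means mean lysis activity below 80%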
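Signal: Adenylate kinase release luminescence | Assay system: Log-phase Cryptococcus neoformans yeast cells | Input: Cells at 5 × 10^6 per mL | Buffer or medium: Fresh YPD growth medium | Compound: Single dose | Schedule: Static 4 h at 37 °C with compound, 1 h detection | Controls: Clomiphene | Read-out: Luminescence rise reflecting yeast cell lysis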
DENV2 CPE rescue = inhibitors of DENV2 cytopathic effect, primary screen, cell-based, plate reader, single concentration. DENV2-infected cells, cytopathic effect rescue. CPE inhibition, % at 9.99 µM. 1.7% of 350,000 active; in the data active means CPE inhibition above about 20%, passing the limit was not always enough; inconclusive means no clear call, values can overlap the other calls; tested in BHK-21 cells;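 further: 0% = median of neutral control wells and 100% = median of positive control wells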
F508del corr = F508del CFTR correction, initial screen, CFBE line, single point; CFBE cells, YFP halide quenching; stimulated with forskolin plus potentiator P3; % fluorescence drop versus neutral controls; activity (quench increase), % at 7.58 µM; 0.36% of 350,000 active; AID 720511, 2013;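 active means mean added fluorescence quench of at least 8% versus neutral control, with both replicates also reaching 8%; inconclusive means only one of the mean or replicate conditions met; inactive means mean below 8% and not both replicates reaching 8%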;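 further: cells transiently co-express mutant CFTR-F508del with the halide-sensitive YFP; corrector assay measuring rescue of mutant channel to the surface after 24 h compound exposure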
PDI inh = inhibitors of human PDI, primary screen, biochemical, turbidity, single point, plate reader; Protein disulfide-isomerase (Homo sapiens), P07237; 0.052% of 350,000 active; PDI insulin aggregation turbidity, A650, 90 min; inhibition, % at 10 µM;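 active means mean inhibition across replicates of 30% or more, whatever share of single replicates reach that level; inconclusive means mean inhibition below 30% while every single replicate reaches 30%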
ERp5 inh = inhibitors of ERp5-driven insulin aggregation, primary screen, biochemical, turbidity, absorbance 650 nm, single point; Protein disulfide-isomerase A6 (Homo sapiens), Q15084; 90 min; inhibition, % at 9.99 µM; 0.05% of 350,000 active; AID 651711, 2012;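 active means mean replicate inhibition above about 25%, with every replicate also reaching it, limit read from the data, passing the limit was not always enough; inconclusive means only one of those two criteria met; inactive means neither criterion met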
Target sequence (Q15084 whole entry, looked up): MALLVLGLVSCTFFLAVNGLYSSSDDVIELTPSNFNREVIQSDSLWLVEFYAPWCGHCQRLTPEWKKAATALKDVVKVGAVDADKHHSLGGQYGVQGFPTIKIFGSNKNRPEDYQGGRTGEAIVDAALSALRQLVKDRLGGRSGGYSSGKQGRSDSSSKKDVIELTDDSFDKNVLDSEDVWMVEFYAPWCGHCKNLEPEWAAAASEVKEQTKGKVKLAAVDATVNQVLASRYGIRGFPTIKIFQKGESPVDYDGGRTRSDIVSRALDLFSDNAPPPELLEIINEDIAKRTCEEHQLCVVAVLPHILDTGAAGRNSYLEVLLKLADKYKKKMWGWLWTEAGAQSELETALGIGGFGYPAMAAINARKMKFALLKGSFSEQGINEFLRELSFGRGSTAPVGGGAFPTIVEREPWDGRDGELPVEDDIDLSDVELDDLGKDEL
C2C12 statin = suppressors of statin myotoxicity in C2C12 myotubes, primary screen, cell-based, single point, plate reader | 0.78% of 330,000 active | rescue of ATP level, % at 7.49 µM | C2C12 myotubes + simvastatin, ATP luminescence, 48 h; scaled: DMSO 0, geranylgeraniol control 100 | AID 602340, 2012;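 active means mean ATP rescue above about 67%, or every replicate alone reaching that limit, limit read from the data, passing the limit was not always enough; inconclusive means no clear call, values can overlap the other calls; inactive means mean under the limit and some replicate under it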;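 further: myotubes were challenged with 10 µM simvastatin during compound exposure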
* marks the source's active call; other numbers are inactive results; u = inconclusive; x = not tested or not shown; ! = a repeat was not active. A selection: hits, their analogues and other compounds. The true share with any hit is near 2.3%.

SMILES	Cneo AK release	DENV2 CPE rescue	F508del corr	PDI inh	ERp5 inh	C2C12 statin
Cc1ccc(OP(=O)(Nc2cccc(C)c2)Oc2ccc(C)cc2)cc1	4	11	-2	2	1	17
CC=CC(C)=CC(C)C(=O)CC(O)CC1CC(=O)NC(=O)C1 (stereo not drawn)	x	2	10*	2	1	x
COc1ccc(CC(=O)N(CCN(C)C)CC2CCCN(Cc3ccccc3F)C2)cc1 (stereo not drawn)	0	27*	0	2	2	1
C[C@H]1CN([C@@H](C)CO)C(=O)CCCn2nncc2CO[C@@H]1CN(C)C(=O)Oc1cccc2ccccc12	-6	2	4	x	-3	20
Cc1c(CCC(=O)N2C[C@H]3C[C@@H](C2)c2cccc(=O)n2C3)c(=O)oc2c(C)c(O)ccc12	0	56*	0	x	2	-7
O=C(O)CC1OCC=C2CN3CCC45C6=CC(=O)C(=O)C([N+](=O)[O-])=C6NC4C1C2CC35 (stereo not drawn)	-2	x	x	75*	x	-2
Cc1[nH]c2ccc(OCc3ccccc3)cc2c1CCN	0	-1	1	0	-2	-95
COC1/C=C/C=C(\C)Cc2cc(O)c(Cl)c(c2)N(C)C(=O)CC(OC(=O)C(C)C)C2(C)OC2C(C)C2CC1(O)NC(=O)O2 (stereo not drawn)	x	-4	-2	63*	6	x
C=Cc1cc(OC)c2c(c1)c(=O)oc1c2cc(OC)c2c(O)ccc(C3OC(C)C(O)C(C)(O)C3O)c21 (stereo not drawn)	x	-6	18*	2	-5	x
c1ccc(Nc2ccc(Nc3ccccc3)cc2)cc1	-2	41*	0	x	-4	11
COc1ccc(CC(=O)N2C[C@H]3C[C@@H](C2)c2cccc(=O)n2C3)cc1	-1	27*	1	x	0	4
O=c1ccc2cc(OC3O[C@H](CO)[C@@H](O)[C@H](O)[C@H]3O)c(O)cc2o1 (stereo partly drawn)	-2	8	-4	1	3	-2
Cc1cccc(NP(C)(=O)c2nc3c(s2)CCCC3)c1 (stereo not drawn)	-2	4	x	-19	1	143*
COc1ccc(CCC(=O)N2C[C@H]3C[C@@H](C2)c2cccc(=O)n2C3)cc1	-1	3	-2	x	6	-6
C[C@]12CC[C@@H](O)CC1=CCC1C2CC[C@@]2(C)C1C[C@@H](F)[C@H]2O (stereo partly drawn)	1	33*	-1	3	-5	2
Cc1c(C=C2C(=O)NC(=O)NC2=O)c(=O)n(-c2ccccc2)n1C	-1	-2	2	-8	0	-5
CCOC(=O)[C@]12Cc3cc(N(C)C)ccc3[C@H]1N(Cc1ccccc1)C(=O)c1ccccc12	-3	-4	0	-3	7	95*
CN(C)CC#Cc1ccc([C@@H]2[C@H]3CN(C(=O)Cc4ccccn4)CCCCN3[C@H]2CO)cc1	0	30*	-1	x	-1	x
C=C1C(=O)O[C@@H]2C[C@@H](C)[C@@H]3C4OC4C(=O)[C@@]3(C)[C@@H](O)[C@H]12 (stereo partly drawn)	0	-8	-5	-7	-3	80*
C[C@H]1CN([C@@H](C)CO)C(=O)c2c(c3ccccc3n2C)-c2ccccc2CO[C@H]1CN(C)C(=O)Oc1ccccc1	x	81*	-2	x	0	x
c1cc(-c2ccc(C3[C@H]4CNC[C@@H]3N4CC3CC3)cc2)ccn1 (stereo partly drawn)	x	10	1	x	-5	x
COC(=O)[C@H]1[C@H](CO)[C@H]2Cn3c(ccc(C4=CCCC4)c3=O)[C@@H]1N2Cc1ccccn1	-2	-12	x	x	-2	14
O=C(Cc1ccccc1)N1CCCCN2[C@H](CO)[C@H](c3ccc(C#CC4(O)CCCC4)cc3)[C@@H]2C1	1	6	0	x	14	x
O=C(Cc1ccccn1)N1CCCCN2[C@@H](CO)[C@H](c3ccc(C#Cc4ccccc4)cc3)[C@@H]2C1	5	-3	0	x	-7	x
COC(=O)C1=C(c2cccc(OCc3ccccc3)c2)C[C@@H]2CC[C@H]1N2C(=O)NCCOc1ccccc1	1	90*	-2	2	-1	-10
SMILES	Cneo AK release	DENV2 CPE rescue	F508del corr	PDI inh	ERp5 inh	C2C12 statin
O=C(Cc1ccncc1)N1CCCCN2[C@H](C1)[C@H](c1ccc(C#CC3(O)CCCC3)cc1)[C@@H]2CO	-4	-6	-1	x	-1	x
CN1CCC(N(C)c2ncnc3ccc(Br)cc23)CC1	3	x	x	7	x	83*
Cc1ccc(OC(=O)N(C)C[C@@H]2OCc3ccccc3-c3c(n(C)c4ccccc34)C(=O)N([C@@H](C)CO)C[C@H]2C)cc1	x	3	2	x	-2	x
C=C[C@@H]1C2=CCOC(=O)C2=CO[C@H]1O[C@@H]1O[C@H](CO)[C@@H](O)[C@H](O)[C@H]1O	1	23*	1	11	3	-3
O=C1/C(=C\c2ccccc2)C2OCC=C3CN4CCC56c7ccccc7N1C5C2C3CC46 (stereo not drawn)	-1	12	-1	8	-2	137*
COc1cc2c(cc1OC)[C@@]13CCN4CC5=CCO[C@H]6CC(=O)N2[C@H]1[C@H]6[C@H]5C[C@H]43	0	3	5	x	5	-3
CCN1CC2(COC(=O)c3ccccc3N)CCC(OC)C34C5CC6C(OC)CC(O)(C5C6OC)C(O)(C(OC)C23)C14 (stereo not drawn)	2	x	x	u	x	-2
O=C(Cc1ccccn1)N1CCCCN2[C@@H](CO)[C@@H](c3ccc(Br)cc3)[C@@H]2C1	1	33*	2	x	-1	2
COC(=O)C1=C(c2cc3ccccc3s2)C[C@@H]2CC[C@H]1N2C(=O)NCc1ccccc1	1	117*	-1	-1	-2	-4
CCN1C[C@]2(COC)CC[C@H](OC)[C@@]34C5C[C@H]6C(=O)C5[C@](O)(C[C@H]6OC)[C@@](O)(C(OC)C23)[C@@H]14 (stereo partly drawn)	-2	44*	-1	x	6	3
Cc1[nH]c2ccc(O)cc2c1CCN	-1	55*	-3	11	-3	-7
CC=Cc1ccc2n(c1=O)C[C@@H]1[C@@H](CO)[C@H](C(=O)O)[C@H]2N1S(=O)(=O)c1ccccc1C (mixture of isomers)	-5	u	0	x	5	-2
